# The source made the active and inactive calls. The calls are words filed in the database; no cut-off is given here.
# Test system: THP-1
# Assay: Antiinflammatory activity in human THP1 cells assessed as reduction in LPS and IFN-gamma-induced MCP1 level at 500 uM after 24 hrs
# Format: functional, cell-based
# How it was run: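 THP-1 cells in DMEM-F12 with 5% FBS, 24-well plates, pretreated 15 min with compound or DMSO vehicle, then stimulated with LPS 0.5 µg/mL plus IFN-γ 150 U/mL for 24 h. Death read as supernatant LDH (iodonitrotetrazolium formazan, 490 nm, fraction of Triton X-100 lysate); survival by MTT; MCP-1 by ELISA. Concentration effects by randomized block ANOVA; 8–11 independent experiments.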
compound,measurement,value
N#Cc1cnn(-c2ccccc2)c1NC(=O)C(=O)Nc1c(C#N)cnn1-c1ccccc1,Activity,Active

# Reference: ChEMBL document CHEMBL1212828, “Synthesis and biological evaluation of novel pyrazole compounds” (Bioorg Med Chem, 2010)
